# In the library only some 1.4% were active in any assay of this set; here they are far more common.
# CXCR6 inh – CXCR6 receptor inhibitors, primary screen, cell-based, beta-arrestin, luminescence, CHO-K1 PathHunter, 1536-well. inhibition, % at 20 µM. hit rate 0.36% among 360,000. C-X-C chemokine receptor type 6 (Homo sapiens), O00574; in the data active = inhibition above about 34%, passing the limit was not always enough;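 also: antagonist mode with CXCL16 agonist at 10 nM final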
# APJ antag – antagonists of human apelin receptor APJ, primary screen, CHO-K1 cells, beta-arrestin complementation, luminescence. P35414. inhibition, % at 20 µM. hit rate 0.32% among 330,000. AID 2521, 2010;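 active = inhibition above about 40% at 20 µM, limit read from the data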;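 also: cells challenged with 10 nM apelin-13 agonist together with compound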
# APJ ag – agonists of human apelin receptor APJ, primary screen, CHO-K1 cells, PathHunter beta-arrestin, luminescence; 0% DMSO wells, 100% apelin; activation, % at 20 µM; hit rate 0.11% among 330,000; AID 2520, 2010;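 active = activation more than six SD over the plate average, tested at 20 µM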
#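 Assay system – PathHunter CHO-K1 APJ (AGTRL-1) beta-arrestin reporter cells · Compound – one dose, 20 µM compound, 1% DMSO · Timing – compound 90 min 25 °C, reagent 1 h · Measured by – luminescence from split beta-galactosidase complementation, Galacton Star/Emerald II substrate · Measure – beta-arrestin recruitment to APJ as agonist activity, luminescent signal · Benchmarks – DMSO vs Apelin-13 10 nM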
# CCR6 antagonist – CCR6 receptor antagonists, primary screen, cell-based, CHO-K1, luminescence, beta-arrestin, uHTS; CHO-K1 CCR6 PathHunter beta-arrestin, CCL20-stimulated; inhibition, % at 20 µM; hit rate 0.49% among 340,000; AID 493098, 2011;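 active = compounds whose inhibition of the agonist-driven luminescence signal at 20 µM reaches about 50%, limit read from the data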;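 also: cells stimulated with CCL20 at 14 nM final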
# Target sequence (P51684 whole entry, looked up): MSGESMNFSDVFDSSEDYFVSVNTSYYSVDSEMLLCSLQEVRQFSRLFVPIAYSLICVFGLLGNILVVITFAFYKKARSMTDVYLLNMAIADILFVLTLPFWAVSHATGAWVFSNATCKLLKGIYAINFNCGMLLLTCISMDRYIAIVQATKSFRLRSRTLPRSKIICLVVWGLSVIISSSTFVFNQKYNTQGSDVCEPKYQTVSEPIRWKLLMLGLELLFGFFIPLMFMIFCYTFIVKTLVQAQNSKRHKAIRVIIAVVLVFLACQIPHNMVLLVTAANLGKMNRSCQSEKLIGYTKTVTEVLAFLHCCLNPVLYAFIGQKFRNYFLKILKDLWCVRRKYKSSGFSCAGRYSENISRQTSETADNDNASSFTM
# A3G deaminase – APOBEC3G DNA deaminase inhibitors, primary screen, biochemical, fluorescence, single-stranded DNA substrate, uHTS; DNA dC->dU-editing enzyme APOBEC-3G (Homo sapiens), Q9HC16; recombinant A3G, ssDNA deamination FAM/TAMRA fluorescence; inhibition, % at 20 µM; hit rate 0.28% among 330,000; AID 493012, 2011;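 active = inhibition of at least 40% at 20 µM, with no more than 30% in the related APOBEC3A deaminase screen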
# APOBEC3A inh – APOBEC3A ssDNA deaminase inhibitors, primary screen, selectivity assay for APOBEC3G inhibitor project, biochemical, FAM/TAMRA oligo cleavage fluorescence; hit rate 0.41% among 330,000; recombinant A3A, FAM/TAMRA ssDNA deamination fluorescence; DNA dC->dU-editing enzyme APOBEC-3A (Homo sapiens), P31941; AID 493011, 2011; inhibition, % at 20 µM;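 active = at least 40% inhibition at 20 µM here, with at most 30% in a related deaminase screen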
# Target sequence (P31941 whole entry, looked up): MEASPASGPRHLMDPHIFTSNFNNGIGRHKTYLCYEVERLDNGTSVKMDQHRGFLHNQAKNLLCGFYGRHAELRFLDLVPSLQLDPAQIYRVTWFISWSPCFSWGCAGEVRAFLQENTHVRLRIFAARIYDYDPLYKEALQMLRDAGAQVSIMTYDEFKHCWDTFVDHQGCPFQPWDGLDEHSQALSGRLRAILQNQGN
# APJ antag confirm – APJ antagonists blocking beta-arrestin recruitment, confirmation, cell-based, luminescence, single concentration, uHTS hits; shares compounds with APJ antag; antagonist mode; inhibition, % at 20 µM; hit rate 66% among 950; AID 2766, 2010; in the data active = inhibition above about 50%
# Hits are given with their value; i = inactive; nt = no result shown.
SMILES,CXCR6 inh,APJ antag,APJ ag,CCR6 antagonist,A3G deaminase,APOBEC3A inh,APJ antag confirm
O=C1ON=C(c2ccccc2)/C1=C/c1ccc(O)c(O)c1,i,42,i,i,i,i,68
Cc1cc(OCCN2CCOCC2)ccc1Cl,i,i,i,i,i,i,nt
CCCCCCn1c(SCC(C)C)nc2c1c(=O)[nH]c(=O)n2C,i,i,i,i,i,i,nt
O=C(N/N=C/c1cc(Cl)cc([N+](=O)[O-])c1O)NC12CC3CC(CC(C3)C1)C2,i,42,i,i,i,i,70
CC(=O)Oc1ccc(N2C(=O)C3C4C=CC(CO)(O4)C3C2=O)cc1 (stereo unspecified),i,i,i,i,i,i,nt
CCCCCC(=O)N1C[C@@H](n2cc(-c3ccc(F)cc3)nn2)[C@H](O)C[C@@H]1c1ccc(Cl)cc1,i,nt,nt,nt,nt,nt,nt
Cc1ccccc1NCC(=O)c1ccc(Br)cc1,i,46,i,i,i,i,99
O=C(Cc1ccccc1)NCC(=O)OCC(=O)c1cccc([N+](=O)[O-])c1,i,46,i,53,i,i,68
CC(N)=Nc1ccc([N+](=O)[O-])cc1,i,i,i,i,i,i,nt
Cc1ccc(-c2csc3nc(C)n(-n4c(C)ccc4C)c(=O)c23)o1,i,48,i,i,i,i,i
Cc1cc(C)nc(NS(=O)(=O)c2ccc(NC(=S)NC(=O)C3CCCC3)cc2)n1,i,43,i,i,i,i,i
O=C1Nc2ccc(Br)cc2C1=Nc1ccc(-c2nnc3n2CCCCC3)cc1,nt,49,i,nt,i,i,126
O=C(CN1C(=O)C2C3CC(C(Br)C3Br)C2C1=O)OCC(=O)c1cccc([N+](=O)[O-])c1 (stereo unspecified),i,44,i,i,i,i,59
N#Cc1cnn2c3c(cnc12)C(=O)N1CCc2ccccc2C1C3 (stereo unspecified),i,48,i,i,i,i,i
Cc1ccc(/C=C2/SC(=S)N(CCC(=O)N3CCOCC3)C2=O)cc1,i,i,i,i,i,i,nt
CCCCn1c(NC(=O)c2ccccc2Cl)c(C#N)c2nc3ccccc3nc21,i,43,i,i,i,i,i
CN(C1CCCCC1)S(=O)(=O)c1cc2c(cc1Cl)NC(=O)CO2,i,i,i,i,i,i,nt
CC(Sc1ccc(Cl)cc1)C(=O)NNC(=O)c1ccccc1O (stereo unspecified),i,i,i,i,i,i,nt
COc1ccc(C(=O)CNc2ccccc2Br)cc1,i,i,i,i,i,i,nt
CC(=O)Nc1n[nH]c(=S)s1,i,nt,nt,i,nt,nt,nt
Cc1ccc(C)c(NCC(=O)c2ccc(Cl)cc2)c1,i,73,i,60,i,i,88
Cc1ccc(C(=O)CNc2cc(C)ccc2C)cc1,i,43,i,73,i,i,118
COc1ccc(CNC(=O)CN(Cc2ccco2)C(=O)CNS(=O)(=O)c2ccc(F)cc2)cc1,i,41,i,i,i,i,i
O=C(NC(c1ccc(-c2ccccc2)cc1)c1cnccn1)C1CCN(CCN2C(=O)c3ccccc3C2=O)CC1 (stereo unspecified),i,nt,nt,nt,nt,nt,nt
COc1ccc(C(=O)OCc2cc3cccc(C)c3[nH]c2=O)cc1,i,i,i,i,i,i,nt
SMILES,CXCR6 inh,APJ antag,APJ ag,CCR6 antagonist,A3G deaminase,APOBEC3A inh,APJ antag confirm
COc1ccc(C)cc1NC(=O)CN(C)C1CCCCC1,i,i,i,i,i,i,nt
Cn1cc(C(C[N+](=O)[O-])c2ccccc2)c2ccccc21 (stereo unspecified),i,i,i,i,i,i,nt
CC(=O)N/N=C(/c1ccccc1)C(O)c1ccccc1 (stereo unspecified),i,43,i,i,i,i,i
O=[N+]([O-])c1ccc(O)c(/C=N/Nc2ccc(Cl)nn2)c1,79,55,i,90,i,i,81
COc1cccc(N=C2NC(=O)/C(=C/c3cc([N+](=O)[O-])ccc3O)S2)c1,i,41,i,i,i,i,52
N#Cc1ccccc1S(=O)(=O)N1CCN(CC(O)CN2CCOCC2)CC1 (stereo unspecified),i,i,i,i,i,i,nt
O=c1c2cc([N+](=O)[O-])cc([N+](=O)[O-])c2[nH]n1-c1ccccc1,i,41,i,56,i,i,76
CCOc1cc(Cl)c(S(=O)(=O)NCCCn2ccnc2)cc1Cl,i,i,i,i,i,i,nt
CC(C)c1nc(C#N)c(NN)o1,i,42,i,i,i,i,66
COc1cc2c(=O)n(Cc3ccccc3)c(=O)n(CC(=O)NCC3CCCO3)c2cc1OC (stereo unspecified),i,40,i,i,i,i,i
CN(CC(=O)Nc1ccc(Cl)c(C(F)(F)F)c1)C(=O)CNC(=O)C1CCCCC1,i,i,i,i,i,i,nt
O=C(c1cc(COc2ccc(F)cc2Cl)on1)N1CCSCC1,i,i,i,i,i,i,nt
O=C(CCc1ccccc1)OCC(=O)c1cccc([N+](=O)[O-])c1,i,66,i,i,i,i,64
COc1ccc(CN2C(=O)C(Cc3ccccc3)Nc3ncnc(N4CCCCC4)c32)cc1 (stereo unspecified),i,i,i,i,i,i,nt
CCN(c1ccccc1)S(=O)(=O)c1ccc(Cl)c(NC(=O)CN2C(=O)NC3(CCCC3)C2=O)c1,i,41,i,i,i,i,66
O=C(CNC(=O)c1ccco1)NCC(=O)OCC(=O)c1ccc(Cl)c([N+](=O)[O-])c1,58,82,i,89,i,i,147
CC1=NN(C(N)=S)C(=O)C1N=Nc1ccc([N+](=O)[O-])cc1 (stereo unspecified),46,50,i,75,i,i,81
O=C(Nc1c(C(=O)N2CCOCC2)cnn1-c1ccccc1)c1ccc(F)cc1,i,i,i,i,i,i,nt
O=S(=O)(c1ccc(S(=O)(=O)N2CCCC2)cc1)N1CCCCC1,nt,i,i,i,i,i,nt
Clc1ccc(-c2nn3c(-c4ccccc4)nnc3s2)cc1,i,43,i,i,i,i,i

# Screening data (PubChem BioAssay)
